Assay results as given in ChEMBL document CHEMBL4392827, “Tryptamine derivatives disarm colistin resistance in polymyxin-resistant gram-negative bacteria” (Bioorg Med Chem, 2019).

Experiments:
[1] = test system: Acinetobacter baumannii; assay: Potentiation of colistin-induced antimicrobial activity against colistin-resistant Acinetobacter baumannii 4106 assessed as fold reduction in colistin MIC at 60 uM after 18 hrs by broth microdilution assay; type: functional
Outline: (§1)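 Checkerboard-style resensitization following adapted CLSI broth microdilution. Bacteria were grown 4–6 h in CAMHB and subcultured to 5×10^5 CFU/mL. Adjuvant was added from DMSO stock and held constant while colistin was serially diluted in the dosed subculture. Plates were incubated stationary at 37°C for 18 h, then MICs were read. Fold reduction was taken relative to the colistin MIC without adjuvant.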

[2] = test system: Klebsiella pneumoniae; assay: Potentiation of colistin-induced antimicrobial activity against colistin-resistant Klebsiella pneumoniae B9 assessed as fold reduction in colistin MIC at 60 uM after 18 hrs by broth microdilution assay; type: functional; outline: as §1
[3] = test system: Acinetobacter baumannii; assay: Potentiation of colistin-induced antimicrobial activity against colistin-resistant Acinetobacter baumannii ATCC 17978 expressing mcr1 gene assessed as fold reduction in colistin MIC at 60 uM after 18 hrs by broth microdilution assay; type: functional; outline: as §1
[4] = test system: Escherichia coli; assay: Potentiation of colistin-induced antimicrobial activity against colistin-resistant Escherichia coli ATCC 25922 expressing mcr1 gene assessed as fold reduction in colistin MIC at 60 uM after 18 hrs by broth microdilution assay; type: functional; outline: as §1
[5] = test system: Klebsiella pneumoniae; assay: Toxicity in Klebsiella pneumoniae B9 after 18 hrs by broth microdilution assay; type: organism-based
Outline: (§2)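 Single-agent MIC per CLSI broth microdilution. Cells from a 4–6 h culture in cation-adjusted Mueller-Hinton broth adjusted to 5 ×10^5 CFU/mL. Compound (DMSO stock) added to 200 μM top concentration and twofold serially diluted six times, with an untreated control row. Plates sealed and incubated stationary at 37°C for 18 h before MIC read.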

[6] = test system: Acinetobacter baumannii; assay: Toxicity in Acinetobacter baumannii 4106 after 18 hrs by broth microdilution assay; type: organism-based; details: in vitro; outline: as §2
[7] = test system: Escherichia coli; assay: Toxicity in Escherichia coli ATCC 25922 after 18 hrs by broth microdilution assay; type: organism-based; details: in vitro; outline: as §2
[8] = test system: Acinetobacter baumannii; assay: Toxicity in Acinetobacter baumannii ATCC 17978 expressing mcr1 gene after 18 hrs by broth microdilution assay; type: organism-based; outline: as §2

SMILES	fold change (FC) [1]	fold change (FC) [2]	fold change (FC) [3]	fold change (FC) [4]	MIC [5]	MIC [6]	MIC [7]	MIC [8]
O=C(NCc1c[nH]c2ccccc12)c1cccc(Br)n1	32	32	0	0				
O=C(NCCc1c[nH]c2ccc(O)cc12)c1cc(Br)c(Br)[nH]1	4	8	4	4	> 200 µM	> 200 µM	> 200 µM	> 200 µM
Cn1cccc1C(=O)NCCc1c[nH]c2ccccc12	2	0	0	0				
O=C(NCCc1c[nH]c2ccccc12)c1ccc(Br)c(Br)n1	8	128	0	0				
O=C(NCCc1c[nH]c2ccccc12)c1cc(Br)c(Br)n1Cc1ccccc1	8	16	2	0				
O=C(NCCc1c[nH]c2ccccc12)c1ccc(Br)o1	16	64	2	0				
O=C(NCCc1c[nH]c2ccccc12)c1cncc(Br)c1	4	8	0	0				
CCCCn1c(C(=O)NCCc2c[nH]c3ccccc23)cc(Br)c1Br	16	16	2	0				
O=C(NCCc1csc2ccccc12)c1cc(Br)c(Br)[nH]1	32	16	8	4	> 200 µM	> 200 µM	> 200 µM	> 200 µM
O=C(NC1Cc2ccccc2C1)c1cc(Br)c(Br)[nH]1	8	0	0	0	> 200 µM	> 200 µM	> 200 µM	> 200 µM
O=C(NCCc1c[nH]c2ccccc12)c1ccccn1	8	0	0	0				
O=C(NCCc1ccccn1)c1cc(Br)c(Br)[nH]1	0	2	0	0	> 200 µM	> 200 µM	> 200 µM	> 200 µM
O=C(NCc1ccccc1)c1cc(Br)c(Br)[nH]1	2	2	0	0	> 200 µM	> 200 µM	> 200 µM	> 200 µM
O=C(NCCc1c[nH]c2ccccc12)c1cccs1	8	0	0	0				
